Measured values taken from paper PMC11387586 (Pharmacology Research & Perspectives, 2024).
Where “and” joins values, the source holds several entries; their conditions need not be identical. Equal entries are not always repeated.

Columns and labels:
[1] = Plasma pharmacokinetics of aficamten, M1a and M1b; assay type: in vivo, human
Outline: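 About 3 mL K2EDTA blood was drawn predose and at 0.25–48 h, then every 24 h. Plasma was spun at about 2000G for 10 min at 4°C and stored at −20°C. Validated LC-MS/MS: parent on C18 with 10 mM ammonium acetate/acetonitrile gradient; M1a/M1b on a chiral column with 30:70 acetonitrile:10 mM ammonium acetate. Non-compartmental analysis gave Cmax, tmax, t1/2, AUCs, CL/F and Vz/F.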

[2] = Total radioactivity in plasma and whole blood; assay type: in vivo, human; settings: for Total radioactivity t1/2 / Total radioactivity tmax: median (range)
Outline: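 About 4 mL K2EDTA blood was drawn at the PK time points. […] Counting ran at least 5 min with quench correction, in duplicate where possible. LLOQ was 9.57 ng equivalents/g for blood and 6.86 for plasma. Non-compartmental analysis; tmax and t1/2 given as median (range), others as geometric mean.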

[3] = Urinary excretion of aficamten, M1a and M1b; assay type: in vivo; settings: human, urine, oral, 20 mg, renal clearance (CLR), geometric mean
Outline: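 Urine was collected predose, at 0–4, 4–8, 8–12 and 12–24 h, then every 24 h until discharge. Isopropyl alcohol equal to 20% of void mass was added, pools were kept at 4°C, and aliquots were frozen at −20°C. Urinary excretion of parent and M1a/M1b (fe0-tlast) and renal clearance came from non-compartmental analysis, given as geometric means.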

[4] = Mass balance: radioactive dose recovered in urine and feces; assay type: in vivo, human; settings: for Cumulative percent of radioactive dose recovered: urine
Outline: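 8 healthy men each got one [14C]-labelled 20 mg oral capsule (about 100 μCi) with 240 mL water after a fast of at least 10 h. Urine was collected at 0–4, 4–8, 8–12 and 12–24 h, then every 24 h; feces every 24 h, homogenised in about 20:80 acetonitrile:water. Urine was counted directly by LSC; fecal homogenate was combusted first. Samples ran in duplicate. Collection continued until discharge criteria were met.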

[5] = Metabolite profiling of plasma; assay type: in vivo, human; settings: pooled samples 2 to 264 h
Outline: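 Plasma taken at 2, 4, 12, 24, 72, 120, 168 and 264 h was pooled across participants by time point, in proportion to weight (1.2–2.5 g each), then counted by LSC. LC-HRMS profiling used fraction radioactivity counts. For chiral M1a/M1b separation, a 2–264 h pool ran on a cellulose column with reverse-phase gradient, 0.6 mL/min, over 15 min. Exposure = component AUC0-t / total radioactivity AUC0-t × 100.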

[6] = Metabolite profiling of urine; assay type: in vivo, human; settings: pooled urine
Outline: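 Urine was pooled per participant into 0–336, 0–384 and 0–432 h pools (0.03–0.08% of each sample weight) and counted by LSC. Radiochromatograms came from LC-HRMS fractions. Chiral separation of M1a and M1b used a […] pool. Identification cut-off was 1% of dose; quantitation limit was 1% of run and 10 cpm peak height. % of dose = (% radioactivity in peak/100) × % of dose in sample.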

[7] = Metabolite profiling of feces; assay type: in vivo, human; settings: pooled feces
Outline: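 Feces from single oral 20 mg (about 100 μCi) [14C] dosing was homogenised in about 20:80 acetonitrile:water. Metabolites were profiled by LC-HRMS with radioactivity counted in collected fractions. Identification cut-off was 1% of dose; quantitation limit was 1% of run and 10 cpm peak height. % of dose = (% radioactivity in peak/100) × % of dose in sample.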

Safety assessments = assay type: in vivo, human; settings: single oral 20 mg
Outline: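 After one [14C] 20 mg oral dose, eight healthy men were monitored for vital signs, 12-lead ECG, clinical chemistry, haematology, urinalysis and adverse events at several time points. They stayed confined until at least Day 19 or until discharge criteria were met. A follow-up phone call came 7–9 days after discharge.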

[8] = cited from earlier work
[9] = cited from earlier work; remark: listed apart in the source
[10] = oral dose, cited from earlier work
[11] = tested on: naive rat intestinal contents; settings: anaerobic conditions; cited from earlier work
[12] = whole blood, geometric mean (CV%)

SMILES: CCc1nc(-c2ccc3c(c2)CC[C@H]3NC(=O)c2cnn(C)c2)no1 [Aficamten]
- Tmax ([1]; human, po, 20 mg): 2 h
- Vd/F ([1]; human, po, 20 mg): 690 L
- AUC ([1]; human, po, 20 mg, AUC0‐inf, single oral 20 mg, geometric mean (CV%)): 4440 ng·h/mL
- AUC ([1]; human, po, 20 mg, AUC0‐tlast, single oral 20 mg, geometric mean (CV%)): 4120 ng·h/mL
- Cmax ([1]; human, po, 20 mg, Cmax, single oral 20 mg, geometric mean (CV%)): 61.8 ng/mL
- half-life ([1]; human, po, 20 mg, t1/2, plasma, single oral 20 mg, median (range)): 99.6 h
- CL/F ([1]; single oral 20 mg, geometric mean (CV%)): 4.50 (32.1) L/h
- CL/F ([1]; single oral 20 mg, geometric mean (CV%), listed as aficamten): 4.50 L/h
- ratio of plasma analyte to plasma total radioactivity, AUC0‐inf ([2]; geometric mean): 0.290
- ratio of total radioactivity in whole blood: plasma based on AUC0‐inf ([2]; geometric mean): 0.566
- Total radioactivity Cmax ([2]; plasma, geometric mean (CV%)): 111 (43.2) ng/mL
- Total radioactivity t1/2 ([2]; plasma): 98.2 (80.1–230) h
- Total radioactivity tmax ([2]; plasma): 3.50 (1.00–6.00) h
- Total radioactivity AUC0‐inf [2, 12]: 8660 (23.7) h.ng/mL
- Total radioactivity AUC0‐tlast [2, 12]: 5710 (38.5) h.ng/mL
- Total radioactivity Cmax [2, 12]: 66.7 (44.9) ng/mL
- Total radioactivity t1/2 ([2]; whole blood): 100 (86.2–171) h
- Total radioactivity tmax ([2]; whole blood): 4.50 (1.00–16.0) h
- CL renal [3]: 0.0438 mL/min
- fraction of dose absorbed ([4]; based on recovery data): at least 0.95
- mean recovery of radiolabeled material ([4]; urine and feces combined, by 336 h postdose): 85.0%
- overall mean recovery of radioactivity in urine and feces ([4]; urine and feces combined, end of sampling period (600 h)): 89.7%
- Cumulative percent of radioactive dose recovered ([4]; 0–96 h, individual subject): 24.1% and 8.99% and 16.2% and 13.5% and 11.2% and 17.7% and 18.3% and 14.0%
- Cumulative percent of radioactive dose recovered ([4]; 0–96 h, mean): 15.5%
- Cumulative percent of radioactive dose recovered ([4]; 0–120 h, individual subject): 27.4% and 11.2% and 18.0% and 15.7% and 13.7% and 20.5% and 21.1% and 16.4%
- Cumulative percent of radioactive dose recovered ([4]; 0–120 h, mean): 18.0%
- Cumulative percent of radioactive dose recovered ([4]; 0–144 h, individual subject): 31.3% and 13.3% and 20.8% and 17.1% and 15.7% and 22.2% and 23.6% and 18.7%
- Cumulative percent of radioactive dose recovered ([4]; 0–144 h, mean): 20.3%
- Cumulative percent of radioactive dose recovered ([4]; 0–168 h, individual subject): 34.3% and 14.7% and 22.3% and 18.2% and 17.5% and 24.1% and 25.7% and 20.7%
- Cumulative percent of radioactive dose recovered ([4]; 0–168 h, mean): 22.2%
- Cumulative percent of radioactive dose recovered ([4]; 0–192 h, individual subject): 36.9% and 16.1% and 23.8% and 19.2% and 18.6% and 25.5% and 27.2% and 22.3%
- Cumulative percent of radioactive dose recovered ([4]; 0–192 h, mean): 23.7%
- Cumulative percent of radioactive dose recovered ([4]; 0–216 h, individual subject): 38.9% and 17.6% and 25.3% and 20.3% and 19.9% and 26.6% and 28.6% and 23.8%
- Cumulative percent of radioactive dose recovered ([4]; 0–216 h, mean): 25.1%
- Cumulative percent of radioactive dose recovered ([4]; 0–240 h, individual subject): 40.8% and 18.6% and 27.2% and 21.3% and 20.8% and 27.7% and 29.6% and 25.2%
- Cumulative percent of radioactive dose recovered ([4]; 0–240 h, mean): 26.4%
- Cumulative percent of radioactive dose recovered ([4]; 0–264 h, individual subject): 42.5% and 19.7% and 28.6% and 21.9% and 21.6% and 28.5% and 30.6% and 26.2%
- Cumulative percent of radioactive dose recovered ([4]; 0–264 h, mean): 27.5%
- Cumulative percent of radioactive dose recovered ([4]; 0–288 h, individual subject): 43.8% and 20.5% and 29.9% and 22.5% and 22.0% and 29.3% and 31.2% and 27.1%
- Cumulative percent of radioactive dose recovered ([4]; 0–288 h, mean): 28.3%
- Cumulative percent of radioactive dose recovered ([4]; 0–312 h, individual subject): 44.8% and 20.9% and 30.6% and 22.9% and 22.4% and 30.0% and 31.8% and 27.8%
- Cumulative percent of radioactive dose recovered ([4]; 0–312 h, mean): 28.9%
- Cumulative percent of radioactive dose recovered ([4]; 0–336 h, individual subject): 45.7% and 21.8% and 31.4% and 23.2% and 22.7%
- Cumulative percent of radioactive dose recovered ([4]; 0–336 h, mean): 29.5%
- AUC0‐t % of total radioactivity AUC0‐t [5]: 19.8%
- AUC0‐t % of total radioactivity AUC0‐t ([5]; listed as aficamten): approximately 19.8%
- Percent of radioactive dose in urine [6]: No unchanged aficamten was recovered
- Percent of radioactive dose in feces [7]: 5.07%
- Percent of radioactive dose in feces ([7]; listed as aficamten): approximately 5.07%
- tolerability (Safety assessments; 8 healthy male participants): well tolerated
- changes in vital signs, ECG measurements, laboratory values (Safety assessments; 8 participants): no clinically significant changes in vital signs, ECG measurements, or laboratory values
- deaths, serious AEs, AEs leading to discontinuation (Safety assessments; 8 participants): no deaths, and serious AEs or any AEs leading to discontinuation
- participants with an AE (diarrhea, mild, not considered related to treatment) (Safety assessments; 8 participants): 12.5%
- effect of food on absorption [8]: did not affect the extent of aficamten absorption
- time to steady state concentrations ([8]; multiple doses): ≤ 2 weeks
- PK parameters in moderate hepatic impairment versus normal hepatic function [9]: generally comparable
- percent of the [^14C]aficamten radioactive dose in bile ([10]; bile duct cannulated rats): trace level
- percent of the [^14C]aficamten radioactive dose in feces ([10]; intact rats): lack of detection
- radioactive dose excreted by the hepatobiliary route ([10]; rat): approximately 90%
- radioactive dose excreted in urine ([10]; rat): approximately 8%
- fate on incubation with rat intestinal contents [11]: completely cleared
